The values that follow come from ChEMBL document CHEMBL1138152, “Design and synthesis of novel hydrazide-linked bifunctional peptides as delta/mu opioid receptor agonists and CCK-1/CCK-2 receptor antagonists” (J Med Chem, 2006).

Assay [1] addresses T1, Cholecystokinin receptor (Homo sapiens) (UniProt P32239+P32238). Description: Agonist activity at CCK receptor of guinea pig ileum at 1 uM. Type of assay: functional, tissue-based. Particulars: Cavia porcellus, target entry is the homologue from another species. In a few lines: (§1)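 Guinea pig ileum LMMP strips (male Hartley), 20-mL baths, 1 g tension, oxygenated Krebs bicarbonate buffer, 37 °C. Tissue first challenged with 67 mM KCl to set maximal contraction. Test compound added to the bath; agonist activity taken as contraction height as a percentage of the maximal KCl contraction (A50).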

Assay [2] in a line: Selectivity for human delta opioid receptor over rat mu opioid receptor.
The target of assay [3] is Mu-type opioid receptor (Rattus norvegicus) (UniProt P33535). Briefly: Inhibition of [35S]GTP-gamma-S binding to rat mu opioid receptor expressed in CHO cells. Type of assay: functional, cell-based. A digest of the protocol:
(§2)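 CHO-expressed receptor membranes (10 µg) in 50 mM HEPES pH 7.4 with EDTA, 5 mM MgCl2, 30 µM GDP, DTT, 100 mM NaCl, PMSF, BSA and 0.1 nM [35S]GTPγS. Test drug at various concentrations, duplicate or triplicate, 90 min at 30 °C. Nonspecific binding with 10 µM GTPγS.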

Assay [4] addresses Delta-type opioid receptor (Homo sapiens, UniProt P41143). Briefly: Inhibition of [35S]GTP-gamma-S binding to human delta opioid receptor expressed in CHO cells. In kind it is functional, cell-based. A digest of the protocol:
as §2

In assay [5] the target is T1, Cholecystokinin receptor (Homo sapiens). Briefly: Antagonist activity at CCK receptor by inhibition of CCK8-induced muscle contraction in unstimulated GPI/LMMP. In kind it is functional. The note with it: Cavia porcellus; target entry is the homologue from another species. A digest of the protocol:
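Male Hartley guinea pig ileum LMMP strips, 1 g tension, oxygenated Krebs bicarbonate buffer, 37 °C; 67 mM KCl sets maximal contractility. Initial noncumulative CCK-8 dose-response curve built. Test compound added without electrical stimulation; 3 min later the CCK-8 curve was rebuilt at an antagonist dose giving about a 3-fold rightward shift. Ke is the antagonist concentration halving CCK-8 activity.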

Assay [6] has as its target Delta-type opioid receptor (Mus musculus, UniProt P32300). Description: Agonist activity at delta opioid receptor by inhibition of muscle contraction in electrically stimulated isolated mouse vas deferens. In kind it is functional, tissue-based. A digest of the protocol:
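Male ICR mouse vasa deferentia in 20-mL baths, 0.5 g tension, oxygenated Mg-free Krebs at 37 °C; field stimulation 0.1 Hz, 2.0 ms single pulses, supramaximal voltage. Tissue integrity checked with DPDPE (10 nM). Compound added cumulatively until maximal inhibition. Inhibition taken as mean contraction height for 1 min before dosing versus height 3 min after. IC50 from Hill-equation fit by nonlinear least squares.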

Assay [7] has as its target T1, Cholecystokinin receptor (Homo sapiens). Description: Agonist activity at CCK receptor of guinea pig ileum at 300 nM. Type of assay: functional, tissue-based. Particulars: Cavia porcellus, target entry is the homologue from another species. In a few lines:
as §1

For assay [8], the target named is Mu-type opioid receptor (Cavia porcellus, UniProt P97266). Description: Agonist activity at mu opioid receptor by inhibition of muscle contraction in electrically stimulated isolated guinea pig ileum. Type of assay: functional, tissue-based. In a few lines: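 Longitudinal muscle–myenteric plexus strips from male Hartley guinea pig ileum, 1 g tension, oxygenated Krebs at 37 °C, 15 min equilibration. Stimulated at 0.1 Hz, 0.4 ms, supramaximal voltage. Integrity checked with PL-017 (10 nM). Compound added until maximal inhibition. Inhibition taken as contraction height 1 min before versus 3 min after dosing. IC50 from Hill-equation fit.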

Assay [9] addresses T1, Cholecystokinin receptor (Homo sapiens). Briefly: Antagonist activity at CCK receptor by inhibition of CCK8-induced muscle contraction in unstimulated GPI/LMMP at 1 uM. Type of assay: functional. Particulars: Cavia porcellus, filed as partial agonist, target entry is the homologue from another species.

Chain of Mu-type opioid receptor (Rattus norvegicus) (P33535 whole entry): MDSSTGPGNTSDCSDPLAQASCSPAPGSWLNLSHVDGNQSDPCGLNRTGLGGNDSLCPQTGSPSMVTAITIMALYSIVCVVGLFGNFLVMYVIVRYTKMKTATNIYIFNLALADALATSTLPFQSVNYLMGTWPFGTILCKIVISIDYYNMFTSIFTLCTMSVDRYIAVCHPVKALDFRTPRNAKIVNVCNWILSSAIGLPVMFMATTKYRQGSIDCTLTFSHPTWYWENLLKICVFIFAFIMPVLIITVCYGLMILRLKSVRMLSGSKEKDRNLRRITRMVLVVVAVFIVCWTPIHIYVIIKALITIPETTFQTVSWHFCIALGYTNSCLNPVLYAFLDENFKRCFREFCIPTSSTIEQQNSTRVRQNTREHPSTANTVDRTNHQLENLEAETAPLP
Chain of Delta-type opioid receptor (Homo sapiens, UniProt P41143) (P41143 whole entry): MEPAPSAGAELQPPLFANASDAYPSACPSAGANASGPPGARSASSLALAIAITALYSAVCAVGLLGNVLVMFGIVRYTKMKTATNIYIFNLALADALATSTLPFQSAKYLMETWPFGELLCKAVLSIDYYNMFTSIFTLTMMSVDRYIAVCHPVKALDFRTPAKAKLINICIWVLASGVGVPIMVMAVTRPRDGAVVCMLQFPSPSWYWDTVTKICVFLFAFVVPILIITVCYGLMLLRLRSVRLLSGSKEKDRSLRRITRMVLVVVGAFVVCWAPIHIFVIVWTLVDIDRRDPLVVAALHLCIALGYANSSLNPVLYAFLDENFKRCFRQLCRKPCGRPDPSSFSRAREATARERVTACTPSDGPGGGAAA
T1 sequence (P32238 whole entry, looked up): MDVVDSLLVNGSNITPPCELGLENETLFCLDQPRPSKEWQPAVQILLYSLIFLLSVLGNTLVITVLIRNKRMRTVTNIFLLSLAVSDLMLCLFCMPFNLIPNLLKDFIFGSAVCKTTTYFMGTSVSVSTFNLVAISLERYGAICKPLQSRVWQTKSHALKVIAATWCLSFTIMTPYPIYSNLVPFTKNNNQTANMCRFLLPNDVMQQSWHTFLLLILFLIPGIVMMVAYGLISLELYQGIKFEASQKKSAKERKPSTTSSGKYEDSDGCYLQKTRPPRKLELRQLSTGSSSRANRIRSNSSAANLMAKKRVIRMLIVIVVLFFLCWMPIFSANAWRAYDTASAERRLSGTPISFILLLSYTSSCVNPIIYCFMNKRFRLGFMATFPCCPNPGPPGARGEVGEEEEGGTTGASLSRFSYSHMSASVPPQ
T1 sequence (P32239 whole entry, looked up): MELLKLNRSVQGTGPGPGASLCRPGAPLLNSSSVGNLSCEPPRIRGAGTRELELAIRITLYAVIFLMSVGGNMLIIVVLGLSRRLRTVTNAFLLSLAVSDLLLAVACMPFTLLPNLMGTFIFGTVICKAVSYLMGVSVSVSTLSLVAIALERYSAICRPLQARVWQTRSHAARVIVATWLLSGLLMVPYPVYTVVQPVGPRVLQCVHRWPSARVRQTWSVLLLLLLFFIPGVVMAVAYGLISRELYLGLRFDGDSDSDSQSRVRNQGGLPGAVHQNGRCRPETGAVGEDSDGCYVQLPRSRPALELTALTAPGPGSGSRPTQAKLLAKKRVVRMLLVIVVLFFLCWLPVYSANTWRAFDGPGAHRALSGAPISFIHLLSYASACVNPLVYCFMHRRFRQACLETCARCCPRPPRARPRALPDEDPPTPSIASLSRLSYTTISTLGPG
Chain of Mu-type opioid receptor (P97266 whole entry): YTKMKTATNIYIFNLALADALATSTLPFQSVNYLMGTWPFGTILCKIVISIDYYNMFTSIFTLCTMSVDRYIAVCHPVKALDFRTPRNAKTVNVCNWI
Chain of Delta-type opioid receptor (Mus musculus, UniProt P32300) (P32300 whole entry): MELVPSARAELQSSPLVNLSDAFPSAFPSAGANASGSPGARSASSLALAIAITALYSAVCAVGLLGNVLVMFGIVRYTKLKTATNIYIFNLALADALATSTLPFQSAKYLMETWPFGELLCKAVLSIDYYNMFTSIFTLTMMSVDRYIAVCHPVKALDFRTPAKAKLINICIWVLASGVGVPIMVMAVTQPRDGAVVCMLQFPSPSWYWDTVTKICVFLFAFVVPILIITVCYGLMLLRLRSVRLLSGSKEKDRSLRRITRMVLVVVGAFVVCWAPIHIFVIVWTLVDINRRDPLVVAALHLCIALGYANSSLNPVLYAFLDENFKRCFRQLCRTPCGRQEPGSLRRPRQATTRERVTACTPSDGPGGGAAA

In general, Emax refers to the greatest response seen or fitted, relative to the assay's reference. `CCCC[C@H](NC(=O)[C@H](CC(=O)O)NC(=O)[C@H](Cc1ccccc1)NN[C@@H](Cc1ccccc1)C(=O)NCC(=O)N[C@H](C)C(=O)N[C@@H](Cc1ccc(O)cc1)C(=O)O)C(=O)N[C@H](Cc1cn(C(=O)OC23CC4CC(CC(C4)C2)C3)c2ccccc12)C(=O)O` displayed an Activity in assay [1] of 0%. Besides, the Selectivity ratio in [2] was 430. Moreover, the results for the Emax in assay [3] and in [4] were 103% and 25%, respectively. Moreover, in [5], the Ke came out at 44 nM.
As usually defined, the IC50 is the concentration needed to halve the response being measured. Lower therefore signals greater potency. As for `CCCC[C@@H](C(=O)N[C@@H](CC(=O)O)C(=O)N[C@@H](Cc1ccccc1)C(N)=O)N(C)C(=O)[C@H](Cc1c[nH]c2ccccc12)NC(=O)CNC(=O)[C@@H](Cc1ccccc1)NC(=O)[C@H](Cc1ccc(O)cc1)NC(=O)[C@@H](N)CC(=O)O`, the IC50 in assay [6] is 29 nM; in [8], 220 nM. The Activity in [7] came to 0%. Besides, the Ke in assay [5] is 66 nM.
Take `CCCC[C@@H](C(=O)N[C@@H](Cc1cn(C(C)=O)c2ccccc12)C(=O)O)N(C(=O)Nc1ccccc1Cl)C(=O)[C@H](CC(=O)O)NC(=O)[C@H](Cc1ccccc1)N(C)N[C@@H](Cc1ccccc1)C(=O)NCC(=O)N[C@H](C)C(=O)N[C@@H](Cc1ccc(O)cc1)C(=O)O`: the Activity in assay [1] was 0%. Also, the Emax worked out at 33% in assay [3] and 81% in assay [4]. The Ke in assay [5] turned out to be 150 nM.
For `CCCC[C@H](NC(=O)[C@H](CC(=O)O)NC(=O)[C@H](Cc1ccccc1)NN[C@@H](Cc1ccccc1)C(=O)NCC(=O)N[C@H](C)C(=O)N[C@@H](Cc1ccc(O)cc1)C(=O)O)C(=O)N[C@H](Cc1cn(C(=O)OC(C)(C)C)c2ccccc12)C(=O)O`, the Activity in assay [1] was 0%. Besides, the Emax in assay [3] stood at 170%; in [4], 100%. The compound also returned a Ke in assay [5] of 6.5 nM.
Consider `CCCC[C@H](NC(=O)[C@H](CC(=O)O)NC(=O)[C@H](Cc1ccccc1)NN[C@@H](Cc1ccccc1)C(=O)NCC(=O)N[C@H](C)C(=O)N[C@@H](Cc1ccc(O)cc1)C(=O)O)C(=O)N[C@@H](Cc1cn(C(=O)OC(C)(C)C)c2ccccc12)C(=O)O`, for which, in assay [1], the Activity was 0%. The Emax in assay [3] turned out to be 83%; in assay [4], 54%. Also, the Ke in assay [5] came to 14 nM.
With `CCCC[C@@H](C(=O)N[C@H](Cc1cn(C(=O)OC(C)(C)C)c2ccccc12)C(=O)O)N(C)C(=O)[C@H](CC(=O)O)NC(=O)[C@H](Cc1ccccc1)NN[C@@H](Cc1ccccc1)C(=O)NCC(=O)N[C@H](C)C(=O)N[C@@H](Cc1ccc(O)cc1)C(=O)O`, the Activity in assay [1] was 5%. For the same compound, in [9], the Ke entry was “Partial agonist”. Moreover, the Emax in assay [3] is 130%; in [4], 120%.
